Assay outcomes deposited in PubChem by several laboratories.
In the library only some 4.3% were active in any assay of this set; here they are far more common.
MC4R antagonist: antagonists of human melanocortin 4 receptor (MC4R). P32245. MC4R-expressing cells, MTII-stimulated cAMP, LANCE TR-FRET. inhibition, % at 6.5 µM. 360,000 compounds, 0.48% hits;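 active = inhibition above its plate's cutoff, the mean of tested wells on that plate plus 3 SD, cut at about 29% in these data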
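material = U2OS cells stably expressing human melanocortin 4 receptor (MC4R) | also added = Melanotan II challenge | dosing = single nominal compound dose of 6.5 µM | detection = TR-FRET with Eu-cAMP and labeled anti-cAMP, 671 nm | replication = singlicate | timing = compound 30 min, challenge 1 h, detection 1 h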
TAAR1 antag: antagonists of human TAAR1; Q96RJ0; CHO RD-HGA16 TAAR1, Fluo-8 calcium fluorescence, antagonist; inhibition, % at 3 µM; 360,000 compounds, 1.5% hits; AID 624466;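 active = inhibition above a per-plate cutoff, the mean inhibition of test compounds on that plate plus 3 SD, cut at about 49% in these data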
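Test system – hTAAR1-expressing CHO RD-HGA16 cells, Gα16-coupled · Reagent – β-PEA at EC80 concentration, post-compound challenge · Compound dosing – 3 µM, single point · Timing – 140 s kinetic read after compound, 140 s after agonist · Detection – Fluo-8 intracellular calcium dye fluorescence, real-time kinetic reads · Control set – DMSO and EC80 PEA controls · Repeats – n of 1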
m5-HT2A agonist: activates the mouse 5-HT2A serotonin receptor; CHO-K1 mHTR2A beta-arrestin complementation, luminescence; percent of 30 µM serotonin response; 360,000 compounds, 0.66% hits; P35363; activation, % at 7.6 µM;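 active = activation above a run cutoff, the mean activation of all tested compounds plus 3 SD, cut at about 14% in these data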
Target sequence (P35363 whole entry, looked up): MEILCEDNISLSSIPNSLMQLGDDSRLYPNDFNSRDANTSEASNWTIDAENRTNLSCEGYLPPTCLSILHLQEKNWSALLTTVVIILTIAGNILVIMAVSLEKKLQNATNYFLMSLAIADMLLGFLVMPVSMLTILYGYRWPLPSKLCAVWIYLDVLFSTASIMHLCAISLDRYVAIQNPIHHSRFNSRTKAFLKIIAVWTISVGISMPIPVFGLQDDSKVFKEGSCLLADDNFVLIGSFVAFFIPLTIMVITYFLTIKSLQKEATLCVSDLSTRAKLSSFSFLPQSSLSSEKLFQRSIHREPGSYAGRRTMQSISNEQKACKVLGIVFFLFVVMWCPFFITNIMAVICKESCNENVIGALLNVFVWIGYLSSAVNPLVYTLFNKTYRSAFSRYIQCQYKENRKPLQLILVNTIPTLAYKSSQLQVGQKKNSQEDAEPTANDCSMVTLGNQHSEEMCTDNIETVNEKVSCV
MC4R ag barr: agonists of human melanocortin 4 receptor (MC4R) beta-arrestin. activation, % at 8.9 µM. 360,000 compounds, 0.98% hits. U2OS MC4R beta-arrestin complementation, luminescence; percent of melanotan II response, DMSO zero. AID 540308;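 active = activation above a per-plate cutoff, the mean activation of sample wells on that plate plus 3 SD, cut at about 8% in these data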
B2AR ag: activates human beta-2 adrenergic receptor causing internalization; Am2.2-beta2AR cells, FAP receptor internalization, flow cytometry; response, % (concentration not given with the values); 340,000 compounds, 0.43% hits;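 active = response above a set limit, near 3 SD of response in nonfluorescent compounds, cut at about 42% in these data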
TAAR1 agonist: human TAAR1 agonism; CHO RD-HGA16 TAAR1, Fluo-8 calcium fluorescence; vehicle wells 0%, saturating PEA agonist 100%; activation, % at 3 µM; 360,000 compounds, 0.99% hits;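 active = activation above the mean activation of all test compounds in the run plus 3 SD, cut at about 38% in these data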
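System: CHO RD-HGA16 cells carrying human TAAR1 plus Gα16; Incubation: 17-24 h seeding, 75 min 37 °C dye, 30 min RT; Measured by: Fluo-8 fluorescence, 5 s baseline then 140 s kinetic read; Control set: DMSO and PEA EC100; Replication: single well for each compound.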
Numbers stand for hits.

For COc1ccc(N2C(=O)c3n[nH]c(C(C)C)c3C2c2ccc(C)cc2)cc1 (configuration not stated) the results were TAAR1 antag inactive and TAAR1 agonist inactive.
Nc1nc2c(s1)CCCCCCCCCC2 was read as MC4R antagonist inactive, TAAR1 antag inactive, m5-HT2A agonist inactive, MC4R ag barr inactive, B2AR ag inactive and TAAR1 agonist inactive.
CCOC(=O)CN1C(=O)[C@]2(OCCC=C[C@H]2C)c2ccccc21 was read as TAAR1 antag inactive and TAAR1 agonist inactive.
For CCOC(=O)C1CSCCS(=O)(=O)N1Cc1cccc(F)c1 (configuration not stated) the results were TAAR1 antag inactive and TAAR1 agonist inactive.
`Cc1ccc(/C=N\NC(=O)c2cc(OCC(F)(F)F)ccc2OCC(F)(F)F)cc1` gave MC4R antagonist inactive, TAAR1 antag inactive, m5-HT2A agonist inactive, MC4R ag barr 13.6, B2AR ag inactive and TAAR1 agonist inactive.
O=C(O)C1CCCCC1C(=O)NCc1ccccc1 (configuration not stated) was read as MC4R antagonist inactive, TAAR1 antag inactive, m5-HT2A agonist inactive, MC4R ag barr inactive, B2AR ag inactive and TAAR1 agonist inactive.
Screening CCCn1cc(C(=O)Nc2ccc(Oc3cccnc3)cc2)c2ccccc21 returned TAAR1 antag inactive and TAAR1 agonist inactive.
Screening CC(C)N(Cc1ccccc1)S(=O)(=O)c1n[nH]c(C(C)(C)C)n1 returned TAAR1 antag inactive and TAAR1 agonist inactive.
`CCCCCCSC1=C(C#N)C(c2ccccc2)CC(=O)N1` (configuration not stated) gave MC4R antagonist inactive, TAAR1 antag inactive, m5-HT2A agonist inactive, MC4R ag barr 10.3, B2AR ag inactive and TAAR1 agonist inactive.
Screening Nc1cc([N+](=O)[O-])ccc1Nc1ccc(O)cc1 returned MC4R antagonist inactive, TAAR1 antag 57, m5-HT2A agonist inactive, MC4R ag barr inactive, B2AR ag inactive and TAAR1 agonist inactive.
Screening COc1ccccc1OCCOc1ccc(/C=C2/C(=N)N3OC(C)=CC3=NC2=O)cc1OC returned MC4R antagonist inactive, TAAR1 antag inactive, m5-HT2A agonist inactive, MC4R ag barr 19, B2AR ag inactive and TAAR1 agonist inactive.
O=C(Nc1ccc(-c2ccccc2)cc1)c1ccccc1 was read as MC4R antagonist inactive, TAAR1 antag inactive, m5-HT2A agonist inactive, MC4R ag barr inactive, B2AR ag inactive and TAAR1 agonist inactive.
`OCCCCNCc1ccc(OCc2ccc(Cl)cc2Cl)cc1` gave MC4R antagonist inactive, TAAR1 antag inactive, m5-HT2A agonist inactive, MC4R ag barr inactive, B2AR ag inactive and TAAR1 agonist 37.8.
`O=[N+]([O-])c1cccc(N/N=C/c2ccc(N3CCOCC3)cc2)c1` gave MC4R antagonist inactive, TAAR1 antag 58, m5-HT2A agonist inactive, MC4R ag barr inactive, B2AR ag inactive and TAAR1 agonist inactive.
Screening CS(=O)(=O)c1ccc(C(=O)OCc2nnc(-c3ccc(Cl)cc3)o2)cc1[N+](=O)[O-] returned MC4R antagonist inactive, m5-HT2A agonist inactive, MC4R ag barr inactive and B2AR ag 93.
`Cc1ccc(C(=O)NC(=S)NCC(=O)c2ccccc2)cc1` gave MC4R antagonist inactive, TAAR1 antag inactive, m5-HT2A agonist inactive, MC4R ag barr 11.4, B2AR ag inactive and TAAR1 agonist inactive.
For Cc1[nH]c(=O)[nH]c(=O)c1S(=O)(=O)Nc1ccc(Cl)c([N+](=O)[O-])c1 the results were MC4R antagonist inactive, TAAR1 antag inactive, m5-HT2A agonist inactive, MC4R ag barr inactive, B2AR ag inactive and TAAR1 agonist inactive.
COc1ccccc1NS(=O)(=O)c1cc(NC(=O)c2ccc(Cl)nc2)ccc1Cl was read as MC4R antagonist inactive, TAAR1 antag 55.8, m5-HT2A agonist inactive, MC4R ag barr inactive, B2AR ag inactive and TAAR1 agonist inactive.
For CCOc1ccccc1N(CC(=O)NCCSCc1ccco1)S(=O)(=O)c1ccccc1 the results were MC4R antagonist inactive, TAAR1 antag 50.1, m5-HT2A agonist inactive, MC4R ag barr inactive, B2AR ag inactive and TAAR1 agonist inactive.
